Assay outcomes deposited in PubChem by Johns Hopkins Ion Channel Center.
TRPC4 act – activators of mouse TRPC4 channel. Q9QUQ5. HEK293 TRPC4beta/mu-opioid, Fluo4 calcium fluorescence; active compounds read high. B-score at 10 µM. hit rate 0.49% among 310,000. AID 2237;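 active = B-score above 5 SD of library B-scores, and initial fluorescence ratio not above library mean plus 5 SD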;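 also: positive B-score marks a calcium rise read as TRPC4 activation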
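Incubation: 45 min room-temperature Fluo4 loading, 110 s read / System: HEK293 cells stably co-expressing mouse TRPC4beta and mu-opioid receptor / Signal: Fluo4 fluorescence, kinetic / Control set: buffer (low) and maximal DAMGO (high) / Measure: integrated baseline-normalised fluorescence ratio, converted to per-well B score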
TRPC6 inh – inhibitors of mouse TRPC6 channel. Q61143. HEK293-TRPC6, membrane potential dye, ACh-evoked depolarization; active compounds read low. B-score at 10 µM. hit rate 1.1% among 310,000;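 active = B-score under library mean minus 3 SD, initial fluorescence not abnormally high, positive integrated signal ratio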;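 also: B-score derived from integrated fluorescence ratio over the kinetic read; more negative B-score means stronger inhibition of depolarization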
Target sequence (Q61143 whole entry, looked up): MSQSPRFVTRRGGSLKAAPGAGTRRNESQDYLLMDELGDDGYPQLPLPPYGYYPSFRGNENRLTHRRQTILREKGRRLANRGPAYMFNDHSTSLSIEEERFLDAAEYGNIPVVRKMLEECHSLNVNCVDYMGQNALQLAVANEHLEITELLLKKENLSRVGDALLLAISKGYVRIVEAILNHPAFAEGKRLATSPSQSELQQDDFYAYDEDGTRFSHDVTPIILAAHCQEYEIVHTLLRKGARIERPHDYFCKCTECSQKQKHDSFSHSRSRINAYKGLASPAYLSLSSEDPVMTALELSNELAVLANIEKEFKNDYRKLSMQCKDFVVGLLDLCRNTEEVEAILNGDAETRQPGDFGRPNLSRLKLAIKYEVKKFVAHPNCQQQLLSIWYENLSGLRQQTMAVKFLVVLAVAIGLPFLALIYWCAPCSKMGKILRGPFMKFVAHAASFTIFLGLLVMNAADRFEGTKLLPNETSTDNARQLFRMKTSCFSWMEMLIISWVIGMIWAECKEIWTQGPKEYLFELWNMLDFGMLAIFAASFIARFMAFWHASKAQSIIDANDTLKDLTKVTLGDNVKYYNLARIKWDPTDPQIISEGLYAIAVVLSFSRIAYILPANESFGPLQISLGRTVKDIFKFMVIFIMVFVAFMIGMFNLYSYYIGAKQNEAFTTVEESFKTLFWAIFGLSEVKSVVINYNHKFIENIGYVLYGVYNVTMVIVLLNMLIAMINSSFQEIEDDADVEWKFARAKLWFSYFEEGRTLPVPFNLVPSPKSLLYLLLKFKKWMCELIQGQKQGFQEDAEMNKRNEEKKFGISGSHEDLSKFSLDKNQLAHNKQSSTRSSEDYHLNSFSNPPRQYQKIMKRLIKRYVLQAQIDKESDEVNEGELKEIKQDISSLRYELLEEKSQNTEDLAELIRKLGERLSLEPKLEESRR
TRPC4 inh – TRPC4 (mouse) channel inhibition. Q9QUQ5. HEK293 TRPC4beta/mu-opioid, DAMGO-evoked Fluo4 calcium flux; active compounds read low. B-score at 10 µM. hit rate 0.39% among 300,000. AID 2247;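 active = B-score over 3 SD under the library average, no early fluorescence shift, positive overall ratio signal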
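System: stable TRPC4beta/mu-opioid receptor HEK293 cells; Dosing: single-point compound dosing; Measured by: Fluo4 Ca2+ flux fluorescence; Read-out basis: per-well B score of integrated baseline-normalized Fluo4 ratio.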
TRPC4 PAM – allosterically enhances the mouse TRPC4 cation channel; Q9QUQ5; HEK293 TRPC4beta/mu-opioid, DAMGO EC20, Fluo-4 Ca2+ flux; active compounds read high; B-score at 10 µM; hit rate 0.42% among 310,000; AID 2227;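 active = B-score of calcium response area above 5 SD of library B-scores, with initial fluorescence ratio within 5 SD of library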
TRPC6 act – mouse TRPC6 channel activation. B-score at 10 µM. HEK293-TRPC6 membrane potential dye fluorescence; active compounds read high. hit rate 0.13% among 310,000. AID 2550;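 active = B-score of the integrated fluorescence ratio above library mean plus 3 SD, and starting fluorescence ratio within library mean plus 5 SD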;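 also: higher score means more depolarization so channel activation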
Hits are given with their value; i = inactive. Most compounds without a hit are left out; they make up all but 2.3% or so of the library.

SMILES | TRPC4 act | TRPC6 inh | TRPC4 inh | TRPC4 PAM | TRPC6 act
CN1CCN(CC#CCC(O)(c2ccccc2)C2CCCC2)CC1 (stereo not drawn) | i | i | i | i | i
COc1cc(OC)cc(C(=O)NC(=S)NNC(=O)Cc2cccs2)c1 | 147 | i | i | i | i
COc1ccccc1OCCn1ccnc1 | i | i | i | i | i
CCCN1CCC(NC(=O)Nc2ccc(F)cc2F)CC1 | 43 | i | i | i | i
COc1cccc(-c2nc(=S)c3c(n2Cc2ccco2)CCCC3)c1 | i | i | i | i | i
Cc1ccc(C)c(N2CCN(C(=O)CNS(=O)(=O)c3cccs3)CC2)c1 | i | i | i | i | i
CC(=O)c1ccc2c(c1)N(C)c1ccccc1S2 | i | i | -6 | i | i
Cc1cc(C)c(C)c(OCCN2CCOCC2)c1 | i | i | i | 10 | i
COc1cc(/C=C2\SC(N3CCC(C)CC3)=NC2=O)ccc1O | i | i | -6 | i | i
Cc1ccccc1C(=O)NC1CC(C)(C)NC(C)(C)C1 | i | i | i | i | i
CCCN(CCC)CCNC(=O)C1CC(=O)N(c2ccc(OC)cc2)C1c1ccc(OC)cc1 (stereo not drawn) | 43 | i | i | i | i
CN(CCc1ccccn1)S(=O)(=O)c1ccccc1F | 79 | i | i | i | i
COCCN(Cc1nc(C(c2ccccc2)c2ccccc2)no1)C(C)C | i | i | i | i | i
CCOC(=O)c1cnc2c(Cl)c(Cl)ccc2c1NCCN1CCOCC1 | i | i | i | i | i
CC1CCCN(CCCNC(=O)CCn2nc(-c3ccccc3)ccc2=O)C1 (stereo not drawn) | i | i | i | 11 | i
Clc1ccc(SCc2cn3ccccc3n2)cc1 | i | i | i | i | i
Cc1ccc(S(=O)(=O)N/N=C/c2ccc3nccnc3c2)cc1 | i | i | i | i | i
Cc1ccc(OCC(=O)NNC(=S)NC(=O)c2cccs2)c(C)c1 | 66 | i | i | i | i
Cc1ccc(CNC(=O)C2CCN(C(=O)Nc3ccc(C)cc3)CC2)cc1 | i | i | i | i | i
NC(=O)N=Nc1c(O)[nH]c2c(Br)cc(Br)cc12 | i | i | i | 11 | i
CCCCN1C2=NC(c3ccccc3)CN2c2ccccc21 (stereo not drawn) | i | i | -6 | i | i
O=C(c1ccc(CNS(=O)(=O)c2cccc(Cl)c2)cc1)N1CCCCC1 | i | i | i | i | i
O=C(c1ccc2c(c1)OCO2)C1CCCN(Cc2cccn2-c2cccnc2)C1 (stereo not drawn) | i | i | -6 | i | i
O=C(c1ccc(S(=O)(=O)N2CCCCC2)cc1)N(c1ccccn1)C1CCCCC1 | i | i | i | i | i
O=C(/C=C/c1ccc(Cl)cc1)N(Cc1ccccc1)C1CCS(=O)(=O)C1 (stereo not drawn) | i | i | i | 20 | i
SMILES | TRPC4 act | TRPC6 inh | TRPC4 inh | TRPC4 PAM | TRPC6 act
CN(C)CCCNc1ncnc2c1cnn2-c1ccccc1 | i | i | i | 25 | i
CCc1ccc(OC(C)C(=O)Nc2ccc(S(=O)(=O)Nc3nccs3)cc2)cc1 (stereo not drawn) | i | i | i | 12 | i
COc1ccc(-c2nn(-c3ccccc3)cc2CNCc2cccnc2)c(F)c1 | 103 | i | i | i | i
Clc1ccc(OCCn2ccnc2)c(Cl)c1 | i | i | i | 14 | i
COc1cccc(NC(=O)c2ccnc(N3CCC(C(=O)NCc4cc(OC)ccc4OC)CC3)c2)c1 | i | i | i | i | i
O=C(O)c1cc(S(=O)(=O)N2CCN(C(=O)c3ccco3)CC2)c(Cl)cc1Cl | i | i | i | i | i
CC(=O)Oc1ccc(/C=C(\NC(=O)c2ccco2)C(=O)NCc2ccccc2)cc1 | i | i | -7 | i | i
O=C(O)CCCN1C(=O)/C(=C\c2ccc(-c3nc4ccccc4s3)o2)SC1=S | i | i | i | 19 | i
CCc1nc(SCC(=O)N2CCCc3ccccc32)c2oc3ccccc3c2n1 | i | i | -5 | i | i
O=C(NC(=S)N1CCCCCC1)c1ccc(Cl)cc1Cl | i | i | i | i | i
Cc1cc(-c2ccc(C)c(S(=O)(=O)NCCCN3CCCCCC3)c2)on1 | i | i | i | 10 | i
COc1ccc(NC(=O)Nc2ccc(C(C)C)cc2)cc1 | i | i | -6 | i | i
CCCN(CCC)CCNC(=O)C1CCN(Cc2nc(-c3ccc(Cl)cc3)oc2C)CC1 | i | -7.16 | i | i | i
Cc1ccc(Nc2nc(N/N=C/c3c[nH]c4ccccc34)nc(N3CCOCC3)n2)cc1 | i | i | i | i | i
